Each block holds one compound with its values, some of them ahead of it.
Tests used:
[1] = Plasma pharmacokinetics of gemcitabine; type: in vivo, human; details: for Tmax / AUC / Cmax: human, plasma, intravenous; for Cmax: Gemcitabine Cmax; for effect of multiple doses of lonafarnib on the pharmacokinetics of gemcitabine: Day 15 versus Day 1
[2] = Multiple-dose plasma pharmacokinetics of lonafarnib; type: in vivo, human; details: for AUC / Cmax / Tmax / half-life: human, plasma, oral; for AUC: Lonafarnib AUC (τ), 12 hour dosing interval; for Cmax: Lonafarnib Cmax; for Tmax: Lonafarnib Tmax (median); for half-life: Lonafarnib T½
Outline: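 Patients with advanced cancer took oral drug twice daily with food continuously, plus 30 min IV gemcitabine on days 1, 8, 15 of 28-day cycles. The evening dose was withheld on […]. Plasma was sampled on day 15 of cycles 1 and 2, pre-dose and to 24 h. LC-MS/MS had LLOQ 5.00 ng/mL.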

[3] = target: farnesyl transferase (Homo sapiens, UniProt P49354+P49356); test: Prelamin A accumulation in buccal mucosal cells; type: in vivo; details: buccal mucosal swabs, cycle 1 day 15 versus day 1; 10 of 17 samples
[4] = lonafarnib 100 mg BID+gemcitabine 750 mg/m2, cycle 1 day 15, n=4
[5] = lonafarnib 100 mg BID+gemcitabine 750 mg/m2, cycle 2 day 15, n=3
[6] = lonafarnib 100 mg BID+gemcitabine 1000 mg/m2, cycle 1 day 15, n=3
[7] = lonafarnib 200 mg BID+gemcitabine 600 mg/m2, cycle 2 day 15, n=4

- Tmax ([1]; 600 mg/m2, Gemcitabine Tmax (median), lonafarnib 200 mg BID+gemcitabine 600 mg/m2, cycle 1 Day 1 (gemcitabine alone), n=6): 0.38 h
- AUC ([1]; 750 mg/m2, Gemcitabine AUC (τ), lonafarnib 100 mg BID+gemcitabine 750 mg/m2, cycle 1 Day 1 (gemcitabine alone), n=4): 5380 ng·h/mL
- Tmax ([1]; 750 mg/m2, Gemcitabine Tmax (median), lonafarnib 100 mg BID+gemcitabine 750 mg/m2, cycle 1 Day 1 (gemcitabine alone), n=4): 0.5 h
- Tmax ([1]; 750 mg/m2, Gemcitabine Tmax (median), lonafarnib 150 mg BID+gemcitabine 750 mg/m2, cycle 1 Day 1 (gemcitabine alone), n=2): 0.25 h
- Tmax ([1]; 1000 mg/m2, Gemcitabine Tmax (median), lonafarnib 100 mg BID+gemcitabine 1000 mg/m2, cycle 1 Day 1 (gemcitabine alone), n=2): 0.38 h
- AUC ([1]; Gemcitabine AUC (τ), lonafarnib 100 mg BID+gemcitabine 750 mg/m2, cycle 1 Day 15 (with lonafarnib), n=4): 7890 ng·h/mL
- AUC ([1]; Gemcitabine AUC (τ), lonafarnib 100 mg BID+gemcitabine 1000 mg/m2, cycle 1 Day 15 (with lonafarnib), n=3): 5060 ng·h/mL
- AUC ([1]; Gemcitabine AUC (τ), lonafarnib 200 mg BID+gemcitabine 600 mg/m2, cycle 1 Day 15 (with lonafarnib), n=7): 4970 ng·h/mL
- Cmax ([1]; lonafarnib 100 mg BID+gemcitabine 750 mg/m2, cycle 1 Day 15 (with lonafarnib), n=4): 15000 ng/mL
- Cmax ([1]; lonafarnib 100 mg BID+gemcitabine 1000 mg/m2, cycle 1 Day 15 (with lonafarnib), n=3): 9800 ng/mL
- Cmax ([1]; lonafarnib 200 mg BID+gemcitabine 600 mg/m2, cycle 1 Day 15 (with lonafarnib), n=7): 11200 ng/mL
- Tmax ([1]; Gemcitabine Tmax (median), lonafarnib 100 mg BID+gemcitabine 750 mg/m2, cycle 1 Day 15 (with lonafarnib), n=4): 0.5 h
- Tmax ([1]; Gemcitabine Tmax (median), lonafarnib 100 mg BID+gemcitabine 1000 mg/m2, cycle 1 Day 15 (with lonafarnib), n=3): 0.25 h
- Tmax ([1]; Gemcitabine Tmax (median), lonafarnib 200 mg BID+gemcitabine 600 mg/m2, cycle 1 Day 15 (with lonafarnib), n=7): 0.25 h
Structure (SMILES): Nc1ccn([C@@H]2O[C@H](CO)[C@@H](O)C2(F)F)c(=O)n1 [Gemcitabine]

- AUC [2, 4]: 6000 ng·h/mL
- AUC [2, 5]: 6030 ng·h/mL
- AUC [2, 6]: 8200 ng·h/mL
- AUC [2, 7]: 14500 ng·h/mL
- Cmax [2, 4]: 717 ng/mL
- Cmax [2, 5]: 757 ng/mL
- Cmax [2, 6]: 1010 ng/mL
- Cmax [2, 7]: 1880 ng/mL
- Tmax [2, 4]: 5 h
- Tmax [2, 5]: 4 h
- Tmax [2, 6]: 4 h
- Tmax [2, 7]: 5 h
- half-life [2, 4]: 5.21 h
- half-life [2, 5]: 3.5 h
- half-life [2, 6]: 3.8 h
- half-life [2, 7]: 4.78 h
- 90% confidence interval for the AUC(τ) point estimate, Cycle 2 Day 15 to Cycle 1 Day 15 ([2]; log-transformed data): 76.2–145%
- AUC(τ) point estimate, Cycle 2 Day 15 compared to Cycle 1 Day 15 ([2]; log-transformed data): 105%
- mean total body clearance (CL/F), range over dose levels ([2]; twice daily multiple doses with weekly gemcitabine): 163 to 594 mL/min
- effect of multiple doses of lonafarnib on the pharmacokinetics of gemcitabine [1]: no apparent effect
- effect of multiple doses of lonafarnib on the pharmacokinetics of gemcitabine ([1]; listed as lonafarnib): no important effect
- samples showing prelamin A accumulation after treatment [3]: 59%
Structure (SMILES): NC(=O)N1CCC(CC(=O)N2CCC([C@H]3c4ncc(Br)cc4CCc4cc(Cl)cc(Br)c43)CC2)CC1 [Lonafarnib]

— article PMC4101887 (Cancer investigation, 2011)
